Structures are written as SMILES. A value given as a limit tells only on which side of the number the result lay.

Here are results for 6 compounds from ChEMBL document CHEMBL1123812, “Pyrroloisoquinoline antidepressants. 2. In-depth exploration of structure-activity relationships” (J Med Chem, 1987).

For test [1], the target named is Norepinephrine transporter (Rattus norvegicus) (UniProt Q9WTR4). Put plainly: Ability to inhibit the uptake of [3H]norepinephrine (NE) 0.1 uM concentration at rat brain synaptosomes. The class given is functional, subcellular. The gist of the method:
(§1)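 Male Wistar rat brain synaptosomes (P2 fraction): hypothalamus for NE, striatum for DA, cerebral cortex for 5-HT. Buffer is Tris- or HEPES-buffered salt medium with glucose, ascorbate and nialamide, pH 7.4 at 37 °C. Preincubated 10 min at 37 °C with compound. Uptake started with [3H]NE 100–300 nM, [3H]DA 50–300 nM or [3H]5-HT 100–200 nM, incubated 3 min (DA) or 6–10 min (NE, 5-HT). Blanks held on ice. Filtered, counted by scintillation.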

The species named for a further test is Rattus norvegicus. Put plainly: Ability to inhibit the uptake of tritiated dopamine (DA) 1 uM concentration. In kind it is functional. In short, it runs like this: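 Rat brain synaptosomal [3H]dopamine uptake: striatal P2 fraction, test compound at 1.00 μM. Preincubated at 37 °C, then 50–300 nM [3H]DA for 3 min. Blanks on ice. Filtration and scintillation counting; percent inhibition of control uptake.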

The species named for test [2] is Mus musculus. Put plainly: Antagonism of tetrabenazine (TBZ)-induced depression in mice measured for ptosis. The class given is functional. The conditions noted are these: Mus musculus; read-out: ED50. In short, it runs like this:
(§2)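 Nonfasted male Swiss Webster mice, 18–24 g, ten per dose level and in saline controls. Test compound given ip 30 min before tetrabenazine 32 mg/kg ip; dose expressed as free base. Motor activity and ptosis scored. Control response ≤90% corrected by Abbott's formula.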

The target in test [3] is Sodium-dependent serotonin transporter (Rattus norvegicus) (UniProt P31652). In words: Ability to inhibit the uptake of [3H]- serotonin(5-HT) 0.1 uM concentration at rat brain synaptosomes. The class given is functional, subcellular. In short, it runs like this:
as §1

The species named for test [4] is Mus musculus. In words: Antagonism of tetrabenazine (TBZ)-induced depression measured in mice by motor activity. In kind it is functional. Conditions: Mus musculus; read-out: ED50. The gist of the method:
as §2

The species named for test [5] is Mus musculus. In words: Gross behavioral effects ascertained in mice; W indicates weak stimulant or depressant activity of little significance. The class given is functional, organism-based. In short, it runs like this: (§3)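 Male Swiss Webster mice, 18–24 g, three per dose, given ip doses of 1, 3, 10, 30, 100 and 300 mg/kg. Observed for gross behavior and held for 4 days. Scored as weak (W), stimulant (S), depressant (D) or convulsant (C).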

Test [6] has as its target Sodium-dependent dopamine transporter (Rattus norvegicus, UniProt P23977). Put plainly: Inhibition of the uptake of tritiated dopamine (DA) in rat synaptosomes. The class given is subcellular, Brain.
For test [7], the target named is Adrenergic receptor alpha-1 (Rattus norvegicus) (UniProt P15823+P23944+P43140). Put plainly: Binding affinity towards alpha-1 adrenergic receptor at 1.0 uM concentration. In kind it is protein assay. In short, it runs like this:
(§4)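 Rat brain crude synaptic membranes in 20 mM NaHEPES pH 7.5. Ligands: α1 cortex […] 0.4 nM, nonspecific with (-)-NE 100 μM, 30 min at 25 °C. […] D2 striatum [3H]spiperone 0.05 nM with (+)-butaclamol 1 μM, 45 min at 37 °C. S1 cortex [3H]5-HT 1 nM plus glutathione and MgCl2, with 5-HT 10 μM, 20 min at 37 °C. […] Samples filtered on GF/B and counted.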

Test [8] has as its target Muscarinic acetylcholine receptor (Rattus norvegicus) (UniProt P08482+P08483+P08485+P08911+P10980). Put plainly: Binding affinity towards Muscarinic acetylcholine receptor at 1.0 uM concentration. In kind it is protein assay.
In test [9] the target is Adrenergic receptor alpha-2 (Rattus norvegicus) (UniProt P22086+P19328+P22909). In words: Binding affinity towards alpha-2 adrenergic receptor at 1.0 uM concentration. The class given is protein assay.
Test [10] deals with D(1A) dopamine receptor (Rattus norvegicus) (UniProt P18901). Put plainly: Binding affinity towards Dopamine receptor D1 at 1.0 uM concentration. The gist of the method: as §4
D(1A) dopamine receptor (Rattus norvegicus), sequence (P18901 whole entry): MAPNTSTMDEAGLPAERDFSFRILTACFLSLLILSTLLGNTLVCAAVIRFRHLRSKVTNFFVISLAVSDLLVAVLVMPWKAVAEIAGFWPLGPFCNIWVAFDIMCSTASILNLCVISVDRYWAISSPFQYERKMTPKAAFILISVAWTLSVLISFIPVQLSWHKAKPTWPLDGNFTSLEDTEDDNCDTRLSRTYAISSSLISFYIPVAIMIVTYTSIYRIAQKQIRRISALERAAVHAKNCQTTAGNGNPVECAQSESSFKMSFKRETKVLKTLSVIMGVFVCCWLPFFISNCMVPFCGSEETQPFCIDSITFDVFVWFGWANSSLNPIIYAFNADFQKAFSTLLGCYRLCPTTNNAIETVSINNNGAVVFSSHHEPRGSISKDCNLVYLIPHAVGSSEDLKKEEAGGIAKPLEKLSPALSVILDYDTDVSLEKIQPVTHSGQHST
Test [11] concerns the target D(2) dopamine receptor (Rattus norvegicus) (UniProt P61169). In words: Binding affinity towards dopamine receptor D2 at 1.0 uM concentration. In short, it runs like this:
as §4

For test [12], the target named is Norepinephrine transporter (Rattus norvegicus, UniProt Q9WTR4). In words: Inhibition of uptake of tritiated norepinephrine (NE) in rat synaptosomes. The class given is subcellular, Brain.
Norepinephrine transporter, sequence (Q9WTR4 whole entry): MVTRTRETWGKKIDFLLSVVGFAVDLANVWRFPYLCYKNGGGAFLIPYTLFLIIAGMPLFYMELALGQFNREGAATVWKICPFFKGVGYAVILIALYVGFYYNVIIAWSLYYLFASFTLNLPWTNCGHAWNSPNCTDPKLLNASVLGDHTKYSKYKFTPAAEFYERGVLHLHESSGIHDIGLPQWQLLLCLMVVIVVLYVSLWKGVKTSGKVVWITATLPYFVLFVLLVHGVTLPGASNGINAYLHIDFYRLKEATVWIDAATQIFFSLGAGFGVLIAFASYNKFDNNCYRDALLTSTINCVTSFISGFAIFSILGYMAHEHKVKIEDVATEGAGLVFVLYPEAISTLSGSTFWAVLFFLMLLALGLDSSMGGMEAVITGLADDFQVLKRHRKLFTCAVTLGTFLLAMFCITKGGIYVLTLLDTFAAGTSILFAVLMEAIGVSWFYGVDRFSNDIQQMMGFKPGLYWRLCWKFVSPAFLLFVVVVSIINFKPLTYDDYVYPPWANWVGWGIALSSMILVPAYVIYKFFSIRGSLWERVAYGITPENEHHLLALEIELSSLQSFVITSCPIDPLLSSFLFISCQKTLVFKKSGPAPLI
For a further test, the target named is D(1A) dopamine receptor (Rattus norvegicus, UniProt P18901). Put plainly: Binding affinity towards Dopamine receptor D1.
D(1A) dopamine receptor, sequence (P18901 whole entry): as the sequence (P18901 whole entry) above
The species entered for test [13] is Mus musculus. Put plainly: Gross behavioral effects ascertained in mice; S indicates significant stimulant properties. In kind it is functional, organism-based. The gist of the method: as §3
The target in test [14] is T1, Adrenergic receptor alpha-1 (Rattus norvegicus, UniProt P15823+P23944+P43140).
T1 sequence (P15823 whole entry): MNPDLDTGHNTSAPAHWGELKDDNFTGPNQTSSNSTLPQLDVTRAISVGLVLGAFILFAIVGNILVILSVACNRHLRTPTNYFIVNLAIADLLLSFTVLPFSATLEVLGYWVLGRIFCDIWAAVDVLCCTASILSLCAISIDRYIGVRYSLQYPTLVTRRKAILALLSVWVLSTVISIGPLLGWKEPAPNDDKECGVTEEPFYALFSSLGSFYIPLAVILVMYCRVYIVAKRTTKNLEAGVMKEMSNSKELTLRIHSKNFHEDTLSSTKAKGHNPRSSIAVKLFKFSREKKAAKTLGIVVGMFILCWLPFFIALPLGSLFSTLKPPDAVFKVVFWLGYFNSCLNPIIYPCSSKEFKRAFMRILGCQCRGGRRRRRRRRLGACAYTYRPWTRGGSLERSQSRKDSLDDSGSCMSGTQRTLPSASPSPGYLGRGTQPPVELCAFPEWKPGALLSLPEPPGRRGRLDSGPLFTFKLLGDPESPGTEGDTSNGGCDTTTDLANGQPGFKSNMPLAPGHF
T1 sequence (P23944 whole entry): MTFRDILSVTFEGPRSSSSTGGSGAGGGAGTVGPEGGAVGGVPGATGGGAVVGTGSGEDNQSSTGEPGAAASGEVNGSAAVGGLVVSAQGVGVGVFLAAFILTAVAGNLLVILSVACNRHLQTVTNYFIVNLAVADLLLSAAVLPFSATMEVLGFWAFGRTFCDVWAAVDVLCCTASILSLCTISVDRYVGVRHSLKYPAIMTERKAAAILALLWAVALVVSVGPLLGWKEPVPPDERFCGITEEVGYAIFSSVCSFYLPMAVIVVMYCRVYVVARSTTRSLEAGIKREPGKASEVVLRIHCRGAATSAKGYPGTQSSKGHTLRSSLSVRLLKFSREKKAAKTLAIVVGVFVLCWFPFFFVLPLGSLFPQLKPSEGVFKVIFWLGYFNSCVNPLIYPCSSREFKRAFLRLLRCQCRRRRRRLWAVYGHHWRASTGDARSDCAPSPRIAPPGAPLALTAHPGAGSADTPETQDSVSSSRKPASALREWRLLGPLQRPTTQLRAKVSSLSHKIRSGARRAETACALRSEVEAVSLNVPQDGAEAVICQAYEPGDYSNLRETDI
T1 sequence (P43140 whole entry): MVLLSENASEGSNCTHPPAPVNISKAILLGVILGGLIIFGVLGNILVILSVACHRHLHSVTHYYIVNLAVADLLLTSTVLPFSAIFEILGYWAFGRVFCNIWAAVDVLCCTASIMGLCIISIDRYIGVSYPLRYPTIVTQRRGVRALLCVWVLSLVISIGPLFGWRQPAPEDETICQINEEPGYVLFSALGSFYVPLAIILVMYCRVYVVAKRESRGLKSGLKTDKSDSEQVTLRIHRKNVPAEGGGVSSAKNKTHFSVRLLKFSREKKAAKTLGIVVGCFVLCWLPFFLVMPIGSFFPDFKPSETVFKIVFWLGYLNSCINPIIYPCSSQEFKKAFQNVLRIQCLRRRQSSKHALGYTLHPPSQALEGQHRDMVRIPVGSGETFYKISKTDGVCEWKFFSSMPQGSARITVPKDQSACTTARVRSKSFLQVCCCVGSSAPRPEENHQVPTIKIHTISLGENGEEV
In words: Binding affinity towards alpha-1 adrenergic receptor. The class given is protein assay.

In test [15] the target is Serotonin 2 (5-HT2) receptor (Rattus norvegicus, UniProt P30994+P08909+P14842). In words: Binding affinity towards 5-hydroxytryptamine 2 receptor. In kind it is protein assay.
Test [16] deals with Serotonin 1 (5-HT1) receptor (Rattus norvegicus) (UniProt P28564+P30940+P19327+P28565). In words: Binding affinity towards serotonin S1 receptor at 1.0 uM. In kind it is protein assay. In short, it runs like this: as §4
Test [17] concerns the target Sodium-dependent serotonin transporter (Rattus norvegicus) (UniProt P31652). In words: Inhibition of tritiated serotonin(5-HT) uptake at 0.1 uM concentration. The class given is functional. The gist of the method: as §1
For test [18], the species on record is Mus musculus. In words: Gross behavioral effects ascertained in mice; D indicates significant depressant properties. In kind it is functional, organism-based. In short, it runs like this:
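Male Swiss Webster albino mice, 18–24 g, three per dose, given ip 1, 3, 10, 30, 100 and 300 mg/kg. Gross behaviour observed and held 4 days. Estimated LD50 range from lethality count on day 4. Scored as weak stimulant/depressant, significant stimulant, significant depressant or overt convulsant.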

D(2) dopamine receptor (Rattus norvegicus), sequence (P61169 whole entry): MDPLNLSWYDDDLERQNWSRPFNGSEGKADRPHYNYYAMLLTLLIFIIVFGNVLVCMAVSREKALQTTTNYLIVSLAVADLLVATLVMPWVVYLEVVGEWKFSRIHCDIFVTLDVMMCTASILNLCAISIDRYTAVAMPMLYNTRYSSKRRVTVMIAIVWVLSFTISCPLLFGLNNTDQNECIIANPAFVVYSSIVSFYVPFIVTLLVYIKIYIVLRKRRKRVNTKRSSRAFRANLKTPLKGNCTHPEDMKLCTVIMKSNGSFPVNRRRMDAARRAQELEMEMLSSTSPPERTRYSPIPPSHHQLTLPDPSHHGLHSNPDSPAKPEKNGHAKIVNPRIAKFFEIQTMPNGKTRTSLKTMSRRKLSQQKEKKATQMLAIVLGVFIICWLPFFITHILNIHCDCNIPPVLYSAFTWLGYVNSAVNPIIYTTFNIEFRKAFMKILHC
Sodium-dependent dopamine transporter, sequence (P23977 whole entry): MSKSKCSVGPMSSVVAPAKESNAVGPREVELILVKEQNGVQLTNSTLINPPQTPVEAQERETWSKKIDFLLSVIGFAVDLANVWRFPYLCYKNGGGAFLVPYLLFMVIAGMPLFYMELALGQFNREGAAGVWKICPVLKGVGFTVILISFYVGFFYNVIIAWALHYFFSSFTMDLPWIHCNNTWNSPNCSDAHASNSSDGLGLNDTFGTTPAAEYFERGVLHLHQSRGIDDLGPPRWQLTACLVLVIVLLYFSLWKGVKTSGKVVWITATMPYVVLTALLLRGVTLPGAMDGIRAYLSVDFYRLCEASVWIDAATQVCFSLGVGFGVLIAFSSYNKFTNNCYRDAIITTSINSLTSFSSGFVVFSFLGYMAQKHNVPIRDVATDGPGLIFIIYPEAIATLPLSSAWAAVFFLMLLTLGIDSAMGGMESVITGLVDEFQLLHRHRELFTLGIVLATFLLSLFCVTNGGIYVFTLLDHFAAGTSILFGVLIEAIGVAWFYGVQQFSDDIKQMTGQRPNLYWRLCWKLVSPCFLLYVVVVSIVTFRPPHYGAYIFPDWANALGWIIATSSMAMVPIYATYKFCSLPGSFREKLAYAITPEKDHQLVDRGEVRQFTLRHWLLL
Sodium-dependent serotonin transporter (Rattus norvegicus), sequence (P31652 whole entry): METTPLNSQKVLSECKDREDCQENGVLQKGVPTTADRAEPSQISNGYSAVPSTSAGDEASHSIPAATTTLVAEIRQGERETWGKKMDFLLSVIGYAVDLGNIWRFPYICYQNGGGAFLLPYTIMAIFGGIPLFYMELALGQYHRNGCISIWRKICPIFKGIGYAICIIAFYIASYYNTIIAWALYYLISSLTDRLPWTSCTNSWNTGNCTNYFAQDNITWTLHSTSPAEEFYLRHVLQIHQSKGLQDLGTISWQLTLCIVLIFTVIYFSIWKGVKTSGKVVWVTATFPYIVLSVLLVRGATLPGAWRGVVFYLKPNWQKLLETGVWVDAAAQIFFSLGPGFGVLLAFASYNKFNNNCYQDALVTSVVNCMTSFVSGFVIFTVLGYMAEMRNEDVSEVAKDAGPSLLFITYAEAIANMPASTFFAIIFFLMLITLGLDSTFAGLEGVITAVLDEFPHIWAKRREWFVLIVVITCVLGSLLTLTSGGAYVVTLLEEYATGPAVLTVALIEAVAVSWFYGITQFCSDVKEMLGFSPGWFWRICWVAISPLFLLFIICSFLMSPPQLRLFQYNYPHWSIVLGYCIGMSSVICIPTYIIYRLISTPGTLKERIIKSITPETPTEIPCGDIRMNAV
Norepinephrine transporter (Rattus norvegicus), sequence (Q9WTR4 as listed by the source): as the sequence (Q9WTR4 whole entry) above

For the compound `Br.c1ccc([C@H]2Cc3ccccc3[C@@H]3CCCN23)cc1`, the values for the inhibition in test [1] and in [3] were 11% and -9%, respectively. Also, the Inhibition in the test listed under Rattus norvegicus worked out at 36%. In addition, the results for the ED50 in the test listed under Mus musculus [2] and in the test filed under Mus musculus [4] were approximately 3 mg/kg and approximately 30 mg/kg, respectively. Moreover, in the test filed under Mus musculus [5], the behavior result is “Weak”.

For `COc1cccc([C@@H]2CN3CCC[C@@H]3c3ccccc32)c1`, the Ki in test [6] was found to be 15.8 nM; in [12], 0.65 nM. Also, the inhibition in test [7] was 87%; in test [8] it was 1%; in [9], 37%; in [10] it was 40%; in test [11], 27%. The ED50 in the test listed under Mus musculus [2] is 0.07 mg/kg; in the test filed under Mus musculus [4] it was approximately 0.2 mg/kg. Further, the behavior entry in the test filed under Mus musculus [5] is on record as “Partial stimulant”.

`Br.Oc1ccc([C@@H]2CN3CCC[C@@H]3c3ccccc32)cc1O`: the Ki in [6] was 10.1 nM; at D(1A) dopamine receptor it was more than 1000 nM; in test [12] it was 0.81 nM; in [14], 675 nM. Moreover, the ED50 in the test filed under Mus musculus [2] was determined as 0.11 mg/kg; in the test listed under Mus musculus [4] it was 0.19 mg/kg. The inhibition came out at 0% in test [8], 26% in test [9] and 5% in test [11]. Moreover, the behavior entry in the test listed under Mus musculus [13] was “Stimulant”.

For `COc1ccc2c(c1)CN(C)CC2c1ccc(Cl)c(Cl)c1` (centres undefined) [DICLOFENSINE], the Ki in test [6] came out at 10.9 nM; in test [12] it was 8.8 nM; in [15] it was 37 nM. In addition, the inhibition in test [7] is -6%; in test [10], 38%; in test [11], 27%; in [16], 33%.

For `Fc1ccc([C@@H]2CN3CCC[C@@H]3c3ccccc32)cc1`, the ED50 in the test filed under Mus musculus [2] and in the test filed under Mus musculus [4] was approximately 0.2 mg/kg in each case. In addition, the inhibition in test [10] is 56%. In [12], the Ki came out at 1.4 nM. In addition, the behavior entry in the test filed under Mus musculus [5] was “Partial stimulant”.

For the compound `Br.COc1ccc2c(c1)[C@@H]1CCCN1C[C@H]2c1ccccc1`, the Ki in test [6] was 38.9 nM; in [12] it was 20.9 nM. Moreover, the inhibition in test [17] is 21%. In addition, the figures for the ED50 in the test filed under Mus musculus [2] and in the test listed under Mus musculus [4] were 8 mg/kg and approximately 40 mg/kg, respectively. For the same compound, in the test listed under Mus musculus [18], the behavior result was “Significant depressant”.

As a reminder, the inhibition is the change of the read-out against control, counted positive when it falls. A word on the Inhibition: it is the percentage by which the read-out fell short of the control. A higher Inhibition goes with a strong effect. Usually ED50 stands for the dose at which the effect has come halfway, by size or by number of responders. What is called Ki is the dissociation constant of the complex between target and ligand, obtained from inhibition or displacement. Read a low Ki as tighter binding.
